Assay results from the EternaBench riboswitch data.

Tested on: MS2 coat protein
Assay: apparent Kd, MS2 coat protein; higher = weaker binding; RNA-MaP array; FMN 200 µM where present
Summary of the method: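 Designs were transcribed by stalled E. coli RNA polymerase on Illumina sequencing-chip clusters. They were titrated with SNAP-549-labelled MS2 coat protein from 0.7 or 1.5 nM, doubling to 3 µM, in 100 mM Tris-HCl pH 7.5, 80 mM KCl, 4 mM MgCl2, BSA, DTT, yeast tRNA and Tween-20, without and then with constant ligand. The apparent Kd is the median of filtered per-cluster fits after normalisation of green signal to red-channel RNA signal and control-cluster median Fmax.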

[1] = designed as: ON switch for flavin mononucleotide, no ligand
[2] = ligand present: flavin mononucleotide, designed as: ON switch for flavin mononucleotide
[3] = designed as: OFF switch for flavin mononucleotide, no ligand
[4] = ligand present: flavin mononucleotide, designed as: OFF switch for flavin mononucleotide

Row | Sequence | apparent Kd [1] [nM] | apparent Kd [2] [nM] | apparent Kd [3] [nM] | apparent Kd [4] [nM]
1 | UCGAAACAUGAGGAUCACCCAUGUGCUCACGACAUAGGAUAUACUAGCUCGAAGAGCUGCGUAGAAGGGUGAAGUG | 45.9 | 26.8 |  | 
2 | GCCUCAUAGUAGAAGGGACUUAGACAGUUAAGCAUCUUGUACAAUUAACAUGAGGAUCACCCAUGUCAGGAUAUACUAAGAGGC |  |  | 8.02 | 9.49
3 | UUGUUGUAUGUAGGAUAUGCAUAUUAUUAUUGUGCAGAAGGACAUGAGGAUCACCCAUGUAUAUUAUUAUUAUAUGUUAUAUAU |  |  | 30.6 | 37.4
4 | GGGUACAUCGGAGGAUAUCAUGUAAUUACAUGAGGAUCACCCAUGUCGAUGGAGACAUCGGAGAUUGAGAAGGCCGAUGUACCG | 316 | 12.4 |  | 
5 | GACAACAGAGGAUAUGCAUUGAGAUAGUUAUGAAGGUUGUUACAUGAGGAUCACCCAUGUAGAAGGCUGUCGUU |  |  | 18.3 | 24.3
6 | UGCUGGUGACAGCAUCCAUCAAAACAUGAGGAUCACCCAUGUAGAAGGCUGUACGGUUACCGUACAGAGGAUAUACAAUGAUGC |  |  | 15.4 | 29.4
7 | UUAUAUAUAUAAGGAUAUGUAUAUCCAACAUGAGGAUCACCCAUGUUGAGGAUCACCCAUGUAAAGCAGAAGGUAUAUAUAAAU | 42.8 | 26.4 |  | 
8 | ACAUGCUGCCGGCAGGAUAUCGCUUGGCGGACAUGAGGAUCACCCAUGUGAGAAAGUCGCGCGCGCGAGAAGGGCCAUGGUAUCAG | 98.2 | 80 |  | 
9 | GGAUUUCCUGAGGAUAUUGUAUCACCUGAUUGAUAAGAAGGCAGAACAUGAGGAUCACCCAUGUGGGUACUCGG |  |  | 134 | 135
10 | AACAGUACAGGAUAUACAUGAGGAUCACCCAUGUGAGAAUUAAGUGGCGUACCACAAAGUAGAAGGGUACUGGA |  |  | 36.9 | 133
11 | AGACAUACUCAAGGAUAUCGUCGUACAUGAGGAUCACCCAUGUCGCACUUCUAAAGAGAAGUUGGCGAGAAGGUGAGGUUCGUU | 18.8 | 7.76 |  | 
12 | CAGGUAGACUGAGGAUAUACACUAAACAGCUAGUCUAUCUAGCUGCCUACAUGAGGAUCACCCAUGUAGAAGGCAGUCUGCCUG |  |  | 15.8 | 18.2
13 | AAAAAACAUGAGGAUCACCCAUGUCAGGAUAUUCGAAAAAAAAAAAAAAAAAAAAAAAGGAGAAGGGACGAAAA |  |  | 60.1 | 50
14 | AUUAUUAAGUUAGGAUAUAGUAAAAUAAUUUAAUUAGAAGGAGCUCACAUGAGGAUCACCCAUGUAAGAGGAUCACCCAUGUAU |  |  | 22.3 | 16.5
15 | AGAUGGUAGAGAGGAUAUCAUGUGCUGACAUGAGGAUCACCCAUGUAGGGACGUCGGUCCAAUUAUGAGAAGGCUCUACCAUCA | 81.7 | 50.8 |  | 
16 | UGGUCAUGAUCAGGAUAUUAACAUGGGCUACAUUAAGAAGGGAUAGUGAGAUACGAACUGAAACAUGAGGAUCACCCAUGUGUU | 170 | 107 |  | 
17 | AAUAACAGAGGAUAUACUAUUUUAUGUGUUUGUUGUUUUGAACAUGAGGAUCACCCAUGUAGAAGGCUGAUUGA |  |  | 42.6 | 45.3
18 | GCUGGUCGAGGAUAUGCAAUCGUGCUUCGGCACGUAAGAUCACAUGAGGAUCACCCAUGUAGAAGGCGACCAGC |  |  | 19.5 | 74
19 | AUAUUACGAGGAUAUCGUCUCUCCCACAUGAGGAUCACCCAUGUUAUCCAUGUUUCGUUUCGAGAAGGCGUAAGUU |  |  | 75.9 | 58
20 | UCAGGCUUCGAGAAGGACAUGAGGAUCACCCAUGUUAACAUGUAGCAGCCGUGAGGCUGCAUCAUGUAGGAUAUCGGAGUCUGC |  |  | 6.07 | 7.07
21 | UGUAUGGACAGAGGAUAUACGUGCUAGAGAUACUAGCAAAUAAUCCUUACAUGAGGAUCACCCAUGUAGAAGGCUGUCCAUACU |  |  | 20.1 | 46.5
22 | ACAUGAGGAUCACCCAUGUUAUAUGGGAAUUAAUUUAUUUGUAGAAGGAUGUUUUCUUGUUAGUCAUAGGAUAUACUAUUAAAU |  |  | 255 | 158
23 | GCAGUGCCAGCGGUACUGCCUCUAGCAGAAGGGUGACGAGACAUGAGGAUCACCCAUGUAGAGACACAGGAUAUGCACCAGCUU | 142 | 8.26 |  | 
24 | ACAUGCGGAUGAGGAUAUUCAUCCAUGAGGAUAGAAGAAGGCAUACAUGAGGAUCACCCAUGUAUACGCAUGAGGAUCCCUUAU |  |  | 23.6 | 28.7
25 | CACUGCAAUGUAGGAUAUCGACUGGAUAACAGUCGAGAAGGACAUGAGGAUCACCCAUGUAAUCCUAAUAAUAAAUAAGCAGUG |  |  | 12.1 | 17.8
26 | AAAACAUGAGGAUCACCCAUGUAAAGAUCGGUUAAUAGAGGUGAGGAUAUACUAAAUUUUGGGUGGUAGAAGGCACUGGGUACA | 187 | 122 |  | 
27 | UCAUUUAAUACAGGAUAUGUUAGUAUACAGUAGAUUGGUUAUUACAUAAUAACAGAAGGGUAGAACAUGAGGAUCACCCAUGUA | 265 | 96.2 |  | 
28 | CGUAACUGCAUAGGAUAUUGAUACAUGAGGAUCACCCAUGUUUUUCGGAUUAUAUAUCUACUUAGCAAGAAGGAUGGAGUUACG | 7.09 | 5.15 |  | 

Row | Sequence | apparent Kd [1] [nM] | apparent Kd [2] [nM] | apparent Kd [3] [nM] | apparent Kd [4] [nM]
29 | AAUAAACACACAGGAUAUAGCAUCGACGUUGCGAACUUAGCGACGUCGAUGCUAGAAGGGUGAAAACAUGAGGAUCACCCAUGU | 73.3 | 19.2 |  | 
30 | GUAGCAUACCGAGGAUAUUCAUUACAUGAGGAUCACCCAUGUUUUAUAGGCCGAUUACGGCCUUGGGAGAAGGCGGAAUGCUAC | 14.8 | 11.1 |  | 
31 | GUAUUUAGAUAAGGAUAUAAGUCUAGGACAUGAGGAUCACCCAUGUGUGUCUUAGAAGGUAUUUGGGUAAUACUGUUACAGUAA | 150 | 99.5 |  | 
32 | GCUGCAUGUGAGAAGGCGAUCAUGAAACAUGAUCGAGGAUAUCAUGUAAACAUGAGGAUCACCCAUGUAUGGGUAUUAAGCAGC |  | 59.3 |  | 
33 | AAAAUCUAUAGAGGAUAUCCAUACGCUGCAUACGGAGAAGGCUAACAAUCAUGAGGACAUGAGGAUCACCCAUGUUGUGACCAU | 17.6 | 9.82 |  | 
34 | ACCUCACAUGAGGAUCACCCAUGUCAGGAUAUCUUUUAAAACAGCAAUCCUGUCGCUGAGAGAAGGGACAUUAA |  |  | 27.6 | 35.6
35 | CAGACCUACGCAGGAUAUCUUGGGUGUUUCAUGGCAAGAGUCGGUACAUGAGGAUCACCCAUGUAAGAGAAGGGCGUUGCUAAA |  |  | 404 | 83
36 | GUGUAGUUAGGAUAUGCUGGAAUCUAGCGAAGCUAGGUUCCACAUGAGGAUCACCCAUGUAGAAGGGACUACAC |  |  |  | 73
37 | AUAUGGGCUAACAUGAGGAUCACCCAUGUGUUAUACUUAAUAUAGGAUAUGUUUAUACUUUUUGGGCAGAAGGAUGGCCCAUAU | 67.9 | 68.7 |  | 
38 | AAGUCGACGGUGAGGAUAUCGGUUGAACGACAGAUCGAGAAGGCACAUGAGGAUCACCCAUGUGGGUAACGUCG |  |  | 19.3 | 31.8
39 | UGGUACAUCGGAGGAUAUCAUGUAGAUACAUGAGGAUCACCCAUGUCGUACGAUAGUACGGAGAUUGAGAAGGCCGAUGUACCU | 30.5 | 16.6 |  | 
40 | GUGCGUGGCUAGGAUAUUGUGGAGUUUAGUCAGCGAGAAGGUGCCACAUGAGGAUCACCCAUGUGGUGUUGCUC |  |  | 19.8 | 21.7
41 | CAAUUCCGAGGAUAUACAUGAGGAUCACCCAUGUCGGGCCUCAGCGUUUAGCGCCUAAGUAGAAGGUGGGUUUC |  |  | 42.9 | 40.4
42 | UUACUUCAUGAGAAGGACAUGAGGAUCACCCAUGUAGGAUAUCGUGGGAGACUGGUAUUGAAUCUUCGGAUUCAAUACCUGUCU | 59.7 | 9.3 |  | 
43 | GUGGUCAGACAUGAGGAUCACCCAUGUGGAAUAAAUAAGGGAGAGGAUAUAUAAUAUAGGAUAUAAUAGAAGGCUCGGUUGGUG | 82.5 | 111 |  | 
44 | GUGUACAUCGGAGGAUAUCAUGUAAAUACAUGAGGAUCACCCAUGUCGAUGGAGACAUCGGAGAUUGAGAAGGCCGAUGUACCG | 169 | 9.35 |  | 
45 | AAAAAAAAAAACUAGGAUAUUUAACGGACAACAUGAGGAUCACCCAUGUCACAAAAAAAAAUAGUAAAGAAGGAGUAAAAAAAAAA | 32.7 | 31.8 |  | 
46 | GUAUAUAGUGUGAGGAUAUGCUGGUCCUUGGAUCAGCAGAAGGCACAUGAGGAUCACCCAUGUAGUUUAUUUUA |  |  | 30.6 | 89.4
47 | AUACUCUUUGUGAGGAUAUCGUUUUCUUUACGGUUCGAGAAGGCACAUGAGGAUCACCCAUGUUUGACGUGAAU |  |  | 24.4 | 56.5
48 | AAGCCCUGAGGAUAUCCCAACUCGCACAUGAGGAUCACCCAUGUCCUUCUCUGGGUUUCGGGAGAAGGCAGGUCUC |  |  | 348 | 161
49 | ACCUAGCCCAGGCCCACGGCAUCACAGGAUAUGCCGAUAACAUGAGGAUCACCCAUGUCAACUCCGCAGAAGGGUGAUAUCGUG | 89.2 | 13.5 |  | 
50 | GUGGCUAGUGCAGGAUAUCGGCGCGUGUAGUGCCGAGAAGGGCACAUGAGGAUCACCCAUGUGAUCAAUCACUGCUAAGGCCGC |  |  | 5.19 | 5.37
51 | CUGAGCAAUGUAGGAUAUCGACUGGAAUACAGUCGAGAAGGACAUGAGGAUCACCCAUGUCAAUGAGUGAAUAAUAAAGCUCAG |  |  | 20.7 | 118
52 | GAUUGUUUUUAGAAGGUGCCGGCGAGAGCCGCAACAUGAGGAUCACCCAUGUGUCGGUGACGACGCAAGGAUAUGGAGGUGGUU | 217 | 108 |  | 
53 | GUCCUACAUGAGGAUCACCCAUGUGAGGAUAUGGAUUCGCUGGCCGUAGCCAGUGGAUCCAGAAGGCGCGUGAU |  |  | 63.1 | 64.8
54 | GCUGCAUAUGAGAAGGCGAUCAUGAAACAUGAUCGAGGAUAUCAUGUAAACAUGAGGAUCACCCAUGUAUGGGUAUUAAGCAGC | 282 | 50.5 |  | 
55 | UUGGACGUCGUAGGAUAUGUAGGAUAUUCCUACAUGAGGAUCACCCAUGUUGACAAGGAAGAAGGACAGAAGGACGAUGUCCAU | 5.37 | 3.37 |  | 
